In ChEMBL document CHEMBL3596125, “Discovery of substituted 1,4-dihydroquinolines as novel promising class of P-glycoprotein inhibitors: First structure-activity relationships and bioanalytical studies” (Bioorg Med Chem Lett, 2015):

What was measured:
[1] = organism: Homo sapiens; assay: Inhibition of human P-gp expressed in mouse T-cell lymphoma assessed as ratio of rhodamine 123 uptake in P-gp expressing cells to rhodamine 123 uptake in non P-gp expressing cells at 1 uM by flow cytometric analysis relative to control; assay type: cell-based
Outline: (§1)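 Rhodamine 123 uptake is read by flow cytometry in the parental mouse T-lymphoma line and in the colchicine-selected subline expressing human P-gp, with or without inhibitor. Fluorescence in each line is first normalized to the untreated control of that line. The FAR value is then calculated as subline fluorescence divided by parental-line fluorescence.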

[2] = organism: Homo sapiens; assay: Inhibition of human P-gp expressed in mouse T-cell lymphoma assessed as ratio of rhodamine 123 uptake in P-gp expressing cells to rhodamine 123 uptake in non P-gp expressing cells at 10 uM by flow cytometric analysis relative to control; assay type: cell-based; outline: as §1
[3] = organism: Homo sapiens; assay: Activity at human P-gp expressed in mouse T-cell lymphoma assessed as fluorescence ratio at 50 uM by flow cytometric analysis
Outline: (§2)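 Cells are the parental mouse T-lymphoma line and its subline transfected retrovirally with human P-gp, which is maintained under colchicine selection. The fluorescent test compound is added at 50 or 100 µM. Intrinsic compound fluorescence taken up by the cells is read by flow cytometry. The ratio relates the uptake in the P-gp-expressing subline to that in the parental line. Values are means of three determinations.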

[4] = Cytotoxicity against mouse T-cell lymphoma assessed as reduction of cell viability after 24 hrs by MTT assay
Outline: (§3)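 MTT viability assay, with formazan formation by mitochondrial dehydrogenases as the read-out. Cells are the parental mouse T-lymphoma line or its retrovirally transfected subline expressing human P-gp, which is kept under colchicine. Cells are incubated with varying concentrations of compound for 24 or 48 h. IC50 is derived from the reduction in viability.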

[5] = organism: Homo sapiens; assay: Activity at human P-gp expressed in mouse T-cell lymphoma assessed as fluorescence ratio at 100 uM by flow cytometric analysis; outline: as §2
[6] = Cytotoxicity against mouse T-cell lymphoma assessed as reduction of cell viability after 48 hrs by MTT assay; outline: as §3
[7] = Cellular uptake in mouse T-cell lymphoma assessed as fluorescence ratio at 50 uM by flow cytometric analysis; assay type: ADME; settings: in vitro; outline: as §2
[8] = Cellular uptake in mouse T-cell lymphoma assessed as fluorescence ratio at 100 uM by flow cytometric analysis; assay type: ADME; settings: in vitro; outline: as §2
[9] = Cytotoxicity against mouse T-cell lymphoma expressing human P-gp assessed as reduction of cell viability after 48 hrs by MTT assay; assay type: ADME; outline: as §3
[10] = Cytotoxicity against mouse T-cell lymphoma expressing human P-gp assessed as reduction of cell viability after 24 hrs by MTT assay; assay type: ADME; outline: as §3

| Ratio [3] | Ratio [5] | Ratio [7] | Ratio [8] | SMILES | Ratio [1] | Ratio [2] | IC50 [4] [µM] | IC50 [6] [µM] | IC50 [9] [µM] | IC50 [10] [µM] |
| --- | --- | --- | --- | --- | --- | --- | --- | --- | --- | --- |
|  |  |  |  | CCOC(=O)C1=CN(Cc2ccc(OC)cc2)c2ccccc2C1c1ccc(OC)cc1 (stereo unspecified) | 2.55 | 12.4 |  |  |  |  |
|  |  |  |  | COc1ccc(CCN(C)CCCC(C#N)(c2ccc(OC)c(OC)c2)C(C)C)cc1OC (stereo unspecified) | 1.46 | 4.98 |  |  |  |  |
|  |  |  |  | CCOC(=O)C1=CN(Cc2cccc(OC)c2)c2ccccc2C1c1cccc(OC)c1 (stereo unspecified) | 2.26 | 9.68 |  |  |  |  |
| 1.06 | 1.07 | 1.06 | 1.07 | CCOC(=O)C1=CN(Cc2ccccc2)c2ccccc2C1c1ccc(OC)c(OC)c1 (stereo unspecified) | 3.42 | 12.8 | > 160 | > 160 | > 160 | > 160 |
| 1.03 | 0.99 | 1.03 | 0.99 | CCOC(=O)C1=CN(Cc2ccccc2)c2ccccc2C1c1cccc(OC)c1 (stereo unspecified) | 1.55 | 7.43 | > 160 | > 160 | > 160 | > 160 |
|  |  |  |  | CCOC(=O)C1=CN(Cc2ccccc2)c2ccccc2C1c1ccc(OC)cc1 (stereo unspecified) | 1.27 | 5.52 |  |  |  |  |
|  |  |  |  | CCOC(=O)C1=CN(Cc2cccc(OC)c2)c2ccccc2C1c1ccc(OC)cc1 (stereo unspecified) | 2.23 | 9.95 |  |  |  |  |
|  |  |  |  | CCOC(=O)C1=CN(Cc2ccccc2)c2ccccc2C1c1cc(OC)cc(OC)c1 (stereo unspecified) | 2.96 | 10.5 |  |  |  |  |
|  |  |  |  | CCOC(=O)C1=CN(Cc2ccccc2)c2ccccc2C1c1ccccc1 (stereo unspecified) | 0.79 | 2.86 |  |  |  |  |
|  |  |  |  | CCOC(=O)C1=CN(Cc2ccc(OC)cc2)c2ccccc2C1c1cccc(OC)c1 (stereo unspecified) | 2.03 | 10.3 |  |  |  |  |
